# NR3A LBD binder = modulates the human NR3A ligand-binding domain. NR3A LBD differential scanning fluorimetry, Tm shift; 0% = protein alone, 100% = glycine-bound protein. Tm shift relative to glycine control, % at 25 µM. actives 2.5% (n = 340,000). AID 1259313;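 active = melting temperature shift of at least 10% of the positive control shift, at one fixed dose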
# ADAM10 inh = inhibitors of human ADAM10. recombinant ADAM10, EDANS/DABCYL FRET peptide cleavage, 3 h. actives 0.62% (n = 370,000). inhibition, % at 7 µM. O14672. AID 720582;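 active = inhibition above a per-campaign cutoff equal to the mean of compounds falling between control-based bounds plus 3 SD, cut at about 20% in these data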;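 note: 0% = DMSO wells while the 100% control is not disclosed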
# Target sequence (O14672 214-748 limits assumed): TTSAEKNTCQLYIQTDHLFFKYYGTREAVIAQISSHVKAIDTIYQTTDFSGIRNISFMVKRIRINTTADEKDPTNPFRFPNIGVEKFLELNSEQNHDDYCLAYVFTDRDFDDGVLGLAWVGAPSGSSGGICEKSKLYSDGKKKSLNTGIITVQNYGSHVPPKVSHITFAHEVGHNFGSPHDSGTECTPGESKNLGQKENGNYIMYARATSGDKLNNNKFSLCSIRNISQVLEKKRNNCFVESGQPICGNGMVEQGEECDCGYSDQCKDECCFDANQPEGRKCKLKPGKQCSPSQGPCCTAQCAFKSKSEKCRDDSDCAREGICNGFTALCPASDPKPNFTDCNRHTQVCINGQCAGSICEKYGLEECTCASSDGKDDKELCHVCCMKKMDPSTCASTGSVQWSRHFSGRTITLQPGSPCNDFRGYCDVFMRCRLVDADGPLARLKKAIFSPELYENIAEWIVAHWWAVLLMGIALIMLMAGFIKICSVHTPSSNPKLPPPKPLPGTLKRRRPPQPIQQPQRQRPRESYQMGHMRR
# SKN-1 block = blocks SKN-1 activity in C. elegans. C. elegans VP596 Pgst-4::GFP/RFP ratio, acrylamide-induced, 24 h. inhibition, % at 21.8 µM. actives 0.49% (n = 360,000);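 active = interference check ratio from 0.5 to 1.5 plus GFP to RFP signal ratio inhibition reaching or exceeding a fixed threshold, cut at about 30% in these data, passing the limit was not always enough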
# MPTP block = permeability transition pore inhibition. actives 1.4% (n = 360,000). AID 602449. isolated mouse mitochondria, Ca2+ swelling absorbance, 30 min. inhibition, % at 10 µM;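 active = inhibition of 50% or more, scaled per plate between neutral and stimulator controls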;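 note: 0% = DMSO wells given calcium and 100% = 1 mM EGTA wells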
# MT1-MMP act inh = blocks activation of human MT1-MMP | actives 0.061% (n = 360,000) | HT1080 RFP-PRO-GFP cells, GFP/RFP ratio fluorescence, overnight; percent of plate control window, DMSO zero | GFP/RFP ratio change, % at 20 µM | P50281;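 active = GFP/RFP ratio change of at least 30% with cell ATP level not reduced by more than half and red fluorescence within 50% of control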
#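 Read-out: GFP/RFP fluorescence ratio; Test system: RFP-PRO-GFP reporter HT1080 cells; Compound dosing: single-point 20 µM compound, 1% DMSO; Times: overnight compound exposure at 37 °C.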
# ADAM17 inh = ADAM17 inhibition, QFRET primary screen; actives 0.83% (n = 370,000); recombinant ADAM17, EDANS/DABCYL FRET peptide cleavage; P78536; inhibition, % at 6.95 µM;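 active = inhibition above the mean of compounds lying between control limits plus 3 SD, set per campaign, cut at about 8.5% in these data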;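 note: 0% = DMSO-only wells as the low control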
# ADAM10 confirm = human ADAM10 inhibition, confirmation; shares compounds with ADAM10 inh; ADAM10 QFRET peptide cleavage, EDANS fluorescence; inhibition, % at 6.95 µM; actives 1% (n = 2,100);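 active = inhibition above about 20% chosen separately for each screening run, limit read from the data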;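 note: 0% = DMSO wells and 100% = marimastat wells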
# ADAM17 ctr = inhibits human ADAM17 in ADAM10 exosite counter-screen. shares compounds with ADAM10 inh. ADAM17 QFRET peptide cleavage, EDANS fluorescence. inhibition, % at 6.95 µM. actives 0.5% (n = 2,100). AID 743214;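 active = mean triplicate inhibition above the solvent-only control wells' mean plus 3 SD, cut at about 12% in these data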;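 note: 0% = DMSO wells and 100% = marimastat wells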
# An asterisk follows results filed as active; . = no result shown. A selection: hits, their analogues and other compounds. The true share with any hit is near 4.7%.
SMILES,NR3A LBD binder,ADAM10 inh,SKN-1 block,MPTP block,MT1-MMP act inh,ADAM17 inh,ADAM10 confirm,ADAM17 ctr
CN1CCN(C(=O)CN2C(=O)NC(C)(c3ccc4ccccc4c3)C2=O)CC1 (configuration not stated),3,0,17,-2,-2,0,.,.
N#Cc1c(NC(=O)CSc2ncn[nH]2)sc2c1CCCCC2,-10,7,17,6,-3,0,.,.
O=C(Cn1nc(C(F)F)cc1C(F)F)NNC(=S)Nc1ccc([N+](=O)[O-])cc1,0,21*,5,-2,-1,5,3,2
Cc1ccc(N2CCN(CC(O)COc3cccc4ccccc34)CC2)cc1 (configuration not stated),-7,20*,10,3,1,4,5,0
NC(=O)c1ccsc1NC(=O)COC(=O)Cc1ccccc1[N+](=O)[O-],.,0,2,0,-3,-1,.,.
COCCNc1nc(NCc2ccccc2)nc2ccsc12,.,-20,18,2,-4,-8,.,.
COc1ccc(N2CCN(C(=S)Nc3ccc(C)cc3C)CC2)cc1,-2,21*,6,1,-2,5,0,0
COc1cc([N+](=O)[O-])cc(/C=N/NC(=O)c2cc(C)nc3ccccc23)c1O,-7,11,22,-12,4,3,.,.
CC(O)(c1cccc(F)c1)c1nc(/C=C/c2ccccc2)cs1 (configuration not stated),.,22*,18,2,11,6,10,3
CC(=O)c1cccc(NC(=O)c2ccc3c(c2)CCN3S(=O)(=O)c2ccccc2)c1,-6,23*,-12,1,2,5,4,2
O=C(NCCc1ccc(F)cc1)c1ccc([N+](=O)[O-])cc1,-2,4,11,0,4,-2,.,.
Cn1cc(C(=O)c2ccc(Cl)cc2Cl)cc1C(=O)N/N=C(\N)COc1ccc(Cl)cc1Cl,-1,30*,-5,3,-16,20*,12,4
COc1ccc(-c2csc(NC(=O)c3c(OC)cccc3OC)n2)cc1,-3,30*,3,0,-3,2,7,1
O=C(NC1CC1)C1=C[C@@H](c2csc3ccccc23)C[C@@H](OCCCCO)O1,0,4,4,-2,1,0,.,.
COCCNc1nc(-c2cc(C)n(CCc3ccc(OC)cc3)c2C)cs1,2,-6,17,0,5,1,.,.
C/C=C(\C)C(=O)N1CC2(CC(c3cccc(NC(=O)COc4ccc(Cl)cc4)c3)=NO2)C[C@@H]1C(N)=O (some centres not stated),-3,85*,-7,1,8,-3,1,1
CCC1Sc2ccc(S(=O)(=O)CCC(=O)Nc3c(Cl)cc(OC)cc3OC)cc2NC1=O (configuration not stated),-10,20*,-1,2,2,6,0,0
Cc1ccc(/C=C/c2nc3ccccc3s2)s1,-29,0,-6,0,-16,-1,.,.
COc1cccc(-c2csc(NC(=O)Nc3ccccc3)n2)c1,32*,25*,7,11,-6,5,7,2
COC(=O)[C@]12C[C@H](CC(=O)NCc3cccc4ccccc34)C(=O)N(Cc3cccc4ccccc34)C1=C[C@H](C(C)(C)C)O[C@@H]2C,.,8,.,.,.,3,.,.
